In ChEMBL document CHEMBL2375357, “Design, synthesis and cytotoxicity of cell death mechanism of rotundic acid derivatives” (Bioorg Med Chem Lett, 2013):
pIC50: −log10 of the molar value.

tested on: NCI-H446; test: Cytotoxicity against human NCI-H446 cells after 24 hrs by MTT assay; format: functional, cell-based; conditions: NCI-H446, 24 h
In short: (§1)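 MTT antiproliferative assay on human tumour lines A-375 (melanoma), SPC-A1 (lung adenocarcinoma), HeLa (cervical), HepG2 (hepatoma) and NCI-H446 (small cell lung cancer). Parent rotundic acid run alongside as positive control. IC50 given as mean ± SD, n = 3, each experiment repeated at least three times. Values above 100 μM reported as >100.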

`C[C@@H]1CC[C@]2(C(=O)NCCO)CC[C@]3(C)C(=CC[C@@H]4[C@@]5(C)CC[C@H](O)[C@@](C)(CO)[C@@H]5CC[C@]43C)[C@@H]2[C@]1(C)O` and `C[C@@H]1CC[C@]2(C(=O)NCCCO)CC[C@]3(C)C(=CC[C@@H]4[C@@]5(C)CC[C@H](O)[C@@](C)(CO)[C@@H]5CC[C@]43C)[C@@H]2[C@]1(C)O` are within 0.2 log units of each other in pIC50: 4.61 for the first, 4.68 for the second.

Going from `CC(CO)NC(=O)[C@]12CC[C@@H](C)[C@@](C)(O)[C@H]1C1=CC[C@@H]3[C@@]4(C)CC[C@H](O)[C@@](C)(CO)[C@@H]4CC[C@@]3(C)[C@]1(C)CC2` (stereo not given in full) to `C[C@@H]1CC[C@]2(C(=O)NCc3ccccc3)CC[C@]3(C)C(=CC[C@@H]4[C@@]5(C)CC[C@H](O)[C@@](C)(CO)[C@@H]5CC[C@]43C)[C@@H]2[C@]1(C)O`, the pIC50 falls from 4.40 to < 4.00. The first is the more potent here.

`CC(=O)OC[C@@]1(C)[C@@H]2CC[C@]3(C)[C@H](CC=C4[C@H]5[C@](C(=O)Nc6ccccc6)(CC[C@@H](C)[C@@]5(C)O)CC[C@]43C)[C@@]2(C)CC[C@@H]1OC(C)=O` and `CC(=O)OC[C@@]1(C)[C@@H]2CC[C@]3(C)[C@H](CC=C4[C@H]5[C@](C(=O)NCc6ccccc6)(CC[C@@H](C)[C@@]5(C)O)CC[C@]43C)[C@@]2(C)CC[C@@H]1OC(C)=O` are within 0.2 log units of each other in pIC50: 4.61 for the first, 4.57 for the second.

`CC(=O)OCCCNC(=O)[C@]12CC[C@@H](C)[C@@](C)(O)[C@H]1C1=CC[C@@H]3[C@@]4(C)CC[C@H](OC(C)=O)[C@@](C)(COC(C)=O)[C@@H]4CC[C@@]3(C)[C@]1(C)CC2` and `CC(=O)OCCNC(=O)[C@]12CC[C@@H](C)[C@@](C)(O)[C@H]1C1=CC[C@@H]3[C@@]4(C)CC[C@H](OC(C)=O)[C@@](C)(COC(C)=O)[C@@H]4CC[C@@]3(C)[C@]1(C)CC2` are within 0.2 log units of each other in pIC50: 4.89 for the first, 4.73 for the second.

Work on `CC(=O)OCc1ccccc1NC(=O)[C@]12CC[C@@H](C)[C@@](C)(O)[C@H]1C1=CC[C@@H]3[C@@]4(C)CC[C@H](OC(C)=O)[C@@](C)(COC(C)=O)[C@@H]4CC[C@@]3(C)[C@]1(C)CC2` yielded a pIC50 of 4.16.

tested on: HeLa; test: Cytotoxicity against human HeLa cells after 24 hrs by MTT assay; format: functional, cell-based; conditions: not given; in short: as §1

First: C[C@@H]1CC[C@]2(C(=O)NCCO)CC[C@]3(C)C(=CC[C@@H]4[C@@]5(C)CC[C@H](O)[C@@](C)(CO)[C@@H]5CC[C@]43C)[C@@H]2[C@]1(C)O
Second: C[C@@H]1CC[C@]2(C(=O)NCCCO)CC[C@]3(C)C(=CC[C@@H]4[C@@]5(C)CC[C@H](O)[C@@](C)(CO)[C@@H]5CC[C@]43C)[C@@H]2[C@]1(C)O
The pIC50 of the first is lower: < 4.00 for the first, 4.75 for the second. The second is the more potent here.

`CC(CO)NC(=O)[C@]12CC[C@@H](C)[C@@](C)(O)[C@H]1C1=CC[C@@H]3[C@@]4(C)CC[C@H](O)[C@@](C)(CO)[C@@H]4CC[C@@]3(C)[C@]1(C)CC2` (stereo not given in full) and `C[C@@H]1CC[C@]2(C(=O)NCc3ccccc3)CC[C@]3(C)C(=CC[C@@H]4[C@@]5(C)CC[C@H](O)[C@@](C)(CO)[C@@H]5CC[C@]43C)[C@@H]2[C@]1(C)O` are within 0.2 log units of each other in pIC50: 4.54 for the first, 4.55 for the second.

`CC(=O)OC[C@@]1(C)[C@@H]2CC[C@]3(C)[C@H](CC=C4[C@H]5[C@](C(=O)Nc6ccccc6)(CC[C@@H](C)[C@@]5(C)O)CC[C@]43C)[C@@]2(C)CC[C@@H]1OC(C)=O` and `CC(=O)OC[C@@]1(C)[C@@H]2CC[C@]3(C)[C@H](CC=C4[C@H]5[C@](C(=O)NCc6ccccc6)(CC[C@@H](C)[C@@]5(C)O)CC[C@]43C)[C@@]2(C)CC[C@@H]1OC(C)=O` are within 0.2 log units of each other in pIC50: 4.80 for the first, 4.72 for the second.

`CC(=O)OCCCNC(=O)[C@]12CC[C@@H](C)[C@@](C)(O)[C@H]1C1=CC[C@@H]3[C@@]4(C)CC[C@H](OC(C)=O)[C@@](C)(COC(C)=O)[C@@H]4CC[C@@]3(C)[C@]1(C)CC2` and `CC(=O)OCCNC(=O)[C@]12CC[C@@H](C)[C@@](C)(O)[C@H]1C1=CC[C@@H]3[C@@]4(C)CC[C@H](OC(C)=O)[C@@](C)(COC(C)=O)[C@@H]4CC[C@@]3(C)[C@]1(C)CC2` are within 0.2 log units of each other in pIC50: 5.37 for the first, 5.27 for the second.

In the case of `CC(=O)OCc1ccccc1NC(=O)[C@]12CC[C@@H](C)[C@@](C)(O)[C@H]1C1=CC[C@@H]3[C@@]4(C)CC[C@H](OC(C)=O)[C@@](C)(COC(C)=O)[C@@H]4CC[C@@]3(C)[C@]1(C)CC2`, the pIC50 was 5.37.

tested on: HepG2; test: Cytotoxicity against human HepG2 cells after 24 hrs by MTT assay; format: functional, cell-based; conditions: HepG2, 24 h; in short: as §1

Compared with `C[C@@H]1CC[C@]2(C(=O)NCCO)CC[C@]3(C)C(=CC[C@@H]4[C@@]5(C)CC[C@H](O)[C@@](C)(CO)[C@@H]5CC[C@]43C)[C@@H]2[C@]1(C)O`, `C[C@@H]1CC[C@]2(C(=O)NCCCO)CC[C@]3(C)C(=CC[C@@H]4[C@@]5(C)CC[C@H](O)[C@@](C)(CO)[C@@H]5CC[C@]43C)[C@@H]2[C@]1(C)O` is 0.23 log units lower in pIC50: 4.34 for the first, 4.11 for the second.

First: CC(CO)NC(=O)[C@]12CC[C@@H](C)[C@@](C)(O)[C@H]1C1=CC[C@@H]3[C@@]4(C)CC[C@H](O)[C@@](C)(CO)[C@@H]4CC[C@@]3(C)[C@]1(C)CC2 (stereo not given in full)
Second: C[C@@H]1CC[C@]2(C(=O)NCc3ccccc3)CC[C@]3(C)C(=CC[C@@H]4[C@@]5(C)CC[C@H](O)[C@@](C)(CO)[C@@H]5CC[C@]43C)[C@@H]2[C@]1(C)O
The pIC50 of the first is higher: 4.26 for the first, < 4.00 for the second.

`CC(=O)OC[C@@]1(C)[C@@H]2CC[C@]3(C)[C@H](CC=C4[C@H]5[C@](C(=O)Nc6ccccc6)(CC[C@@H](C)[C@@]5(C)O)CC[C@]43C)[C@@]2(C)CC[C@@H]1OC(C)=O` and `CC(=O)OC[C@@]1(C)[C@@H]2CC[C@]3(C)[C@H](CC=C4[C@H]5[C@](C(=O)NCc6ccccc6)(CC[C@@H](C)[C@@]5(C)O)CC[C@]43C)[C@@]2(C)CC[C@@H]1OC(C)=O` are within 0.2 log units of each other in pIC50: 4.65 for the first, 4.71 for the second.

First: CC(=O)OCCCNC(=O)[C@]12CC[C@@H](C)[C@@](C)(O)[C@H]1C1=CC[C@@H]3[C@@]4(C)CC[C@H](OC(C)=O)[C@@](C)(COC(C)=O)[C@@H]4CC[C@@]3(C)[C@]1(C)CC2
Second: CC(=O)OCCNC(=O)[C@]12CC[C@@H](C)[C@@](C)(O)[C@H]1C1=CC[C@@H]3[C@@]4(C)CC[C@H](OC(C)=O)[C@@](C)(COC(C)=O)[C@@H]4CC[C@@]3(C)[C@]1(C)CC2
The pIC50 of the first is 0.43 log units lower: 4.92 for the first, 5.35 for the second.

`CC(=O)OCc1ccccc1NC(=O)[C@]12CC[C@@H](C)[C@@](C)(O)[C@H]1C1=CC[C@@H]3[C@@]4(C)CC[C@H](OC(C)=O)[C@@](C)(COC(C)=O)[C@@H]4CC[C@@]3(C)[C@]1(C)CC2` gave a pIC50 of 4.91.

tested on: A-375; test: Cytotoxicity against human A375 cells after 24 hrs by MTT assay; format: functional, cell-based; conditions: A-375, 24 h; in short: as §1

First: C[C@@H]1CC[C@]2(C(=O)NCCO)CC[C@]3(C)C(=CC[C@@H]4[C@@]5(C)CC[C@H](O)[C@@](C)(CO)[C@@H]5CC[C@]43C)[C@@H]2[C@]1(C)O
Second: C[C@@H]1CC[C@]2(C(=O)NCCCO)CC[C@]3(C)C(=CC[C@@H]4[C@@]5(C)CC[C@H](O)[C@@](C)(CO)[C@@H]5CC[C@]43C)[C@@H]2[C@]1(C)O
The pIC50 of the first is 0.23 log units lower: 4.67 for the first, 4.90 for the second.

First: CC(CO)NC(=O)[C@]12CC[C@@H](C)[C@@](C)(O)[C@H]1C1=CC[C@@H]3[C@@]4(C)CC[C@H](O)[C@@](C)(CO)[C@@H]4CC[C@@]3(C)[C@]1(C)CC2 (stereo not given in full)
Second: C[C@@H]1CC[C@]2(C(=O)NCc3ccccc3)CC[C@]3(C)C(=CC[C@@H]4[C@@]5(C)CC[C@H](O)[C@@](C)(CO)[C@@H]5CC[C@]43C)[C@@H]2[C@]1(C)O
The pIC50 of the first is higher: 4.45 for the first, < 4.00 for the second. The first is the more potent here.

`CC(=O)OC[C@@]1(C)[C@@H]2CC[C@]3(C)[C@H](CC=C4[C@H]5[C@](C(=O)Nc6ccccc6)(CC[C@@H](C)[C@@]5(C)O)CC[C@]43C)[C@@]2(C)CC[C@@H]1OC(C)=O` and `CC(=O)OC[C@@]1(C)[C@@H]2CC[C@]3(C)[C@H](CC=C4[C@H]5[C@](C(=O)NCc6ccccc6)(CC[C@@H](C)[C@@]5(C)O)CC[C@]43C)[C@@]2(C)CC[C@@H]1OC(C)=O` are within 0.2 log units of each other in pIC50: 4.75 for the first, 4.86 for the second.

Going from `CC(=O)OCCCNC(=O)[C@]12CC[C@@H](C)[C@@](C)(O)[C@H]1C1=CC[C@@H]3[C@@]4(C)CC[C@H](OC(C)=O)[C@@](C)(COC(C)=O)[C@@H]4CC[C@@]3(C)[C@]1(C)CC2` to `CC(=O)OCCNC(=O)[C@]12CC[C@@H](C)[C@@](C)(O)[C@H]1C1=CC[C@@H]3[C@@]4(C)CC[C@H](OC(C)=O)[C@@](C)(COC(C)=O)[C@@H]4CC[C@@]3(C)[C@]1(C)CC2`, the pIC50 rises from 5.00 to 5.38 (0.38 log units). The second is the more potent here.

With `CC(=O)OCc1ccccc1NC(=O)[C@]12CC[C@@H](C)[C@@](C)(O)[C@H]1C1=CC[C@@H]3[C@@]4(C)CC[C@H](OC(C)=O)[C@@](C)(COC(C)=O)[C@@H]4CC[C@@]3(C)[C@]1(C)CC2` the pIC50 was 5.04.

tested on: not listed separately; test: Cytotoxicity against human SPC-A1 cells after 24 hrs by MTT assay; format: functional, cell-based; conditions: SPCA1, 24 h; in short: as §1

Compared with `C[C@@H]1CC[C@]2(C(=O)NCCO)CC[C@]3(C)C(=CC[C@@H]4[C@@]5(C)CC[C@H](O)[C@@](C)(CO)[C@@H]5CC[C@]43C)[C@@H]2[C@]1(C)O`, `C[C@@H]1CC[C@]2(C(=O)NCCCO)CC[C@]3(C)C(=CC[C@@H]4[C@@]5(C)CC[C@H](O)[C@@](C)(CO)[C@@H]5CC[C@]43C)[C@@H]2[C@]1(C)O` is higher in pIC50: < 4.00 for the first, 4.08 for the second. The second is the more potent here.

`CC(CO)NC(=O)[C@]12CC[C@@H](C)[C@@](C)(O)[C@H]1C1=CC[C@@H]3[C@@]4(C)CC[C@H](O)[C@@](C)(CO)[C@@H]4CC[C@@]3(C)[C@]1(C)CC2` (stereo not given in full) and `C[C@@H]1CC[C@]2(C(=O)NCc3ccccc3)CC[C@]3(C)C(=CC[C@@H]4[C@@]5(C)CC[C@H](O)[C@@](C)(CO)[C@@H]5CC[C@]43C)[C@@H]2[C@]1(C)O` cannot be ordered by pIC50: < 4.00 for the first, < 4.00 for the second.

`CC(=O)OC[C@@]1(C)[C@@H]2CC[C@]3(C)[C@H](CC=C4[C@H]5[C@](C(=O)Nc6ccccc6)(CC[C@@H](C)[C@@]5(C)O)CC[C@]43C)[C@@]2(C)CC[C@@H]1OC(C)=O` and `CC(=O)OC[C@@]1(C)[C@@H]2CC[C@]3(C)[C@H](CC=C4[C@H]5[C@](C(=O)NCc6ccccc6)(CC[C@@H](C)[C@@]5(C)O)CC[C@]43C)[C@@]2(C)CC[C@@H]1OC(C)=O` are within 0.2 log units of each other in pIC50: 4.79 for the first, 4.92 for the second.

`CC(=O)OCCCNC(=O)[C@]12CC[C@@H](C)[C@@](C)(O)[C@H]1C1=CC[C@@H]3[C@@]4(C)CC[C@H](OC(C)=O)[C@@](C)(COC(C)=O)[C@@H]4CC[C@@]3(C)[C@]1(C)CC2` and `CC(=O)OCCNC(=O)[C@]12CC[C@@H](C)[C@@](C)(O)[C@H]1C1=CC[C@@H]3[C@@]4(C)CC[C@H](OC(C)=O)[C@@](C)(COC(C)=O)[C@@H]4CC[C@@]3(C)[C@]1(C)CC2` are within 0.2 log units of each other in pIC50: 4.92 for the first, 5.03 for the second.

With `CC(=O)OCc1ccccc1NC(=O)[C@]12CC[C@@H](C)[C@@](C)(O)[C@H]1C1=CC[C@@H]3[C@@]4(C)CC[C@H](OC(C)=O)[C@@](C)(COC(C)=O)[C@@H]4CC[C@@]3(C)[C@]1(C)CC2` the pIC50 was 4.88.
